According to ChEMBL document CHEMBL1138232, “Optimization of naphthalimide-imidazoacridone with potent antitumor activity leading to clinical candidate (HKH40A, RTA 502)” (J Med Chem, 2007):
pIC50: −log10 of the molar value. Where “and” joins values, the source holds several entries; their conditions need not be identical. Equal entries are not always repeated.

What was measured:
NCI-H226 = test: Antitumor activity against human NCI-H226 cells after 48 hrs; type: functional; settings: NCI-H226, 48 h
How it was run: (§1)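 Tested in the NCI 60 human tumour cell line screen, with continuous drug exposure for 48 h. Values include LC50 derived from the screen.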

PC-3 [1] = test: Antitumor activity against human PC3 cells after 48 hrs; type: functional; settings: PC-3, 48 h; how it was run: as §1
NCI-H522 = test: Antitumor activity against human NCI-H522 cells after 48 hrs; type: functional; settings: NCI-H522, 48 h; how it was run: as §1
786-0 = test: Antitumor activity against human 786-0 cells after 48 hrs; type: functional; settings: 786-0, 48 h; how it was run: as §1
SR = test: Antitumor activity against human SR cells after 48 hrs; type: functional
How it was run: (§2)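 NCI 60 human tumour cell line screen; 48 h continuous drug exposure. Compounds tested as tri(methanesulfonate) salts, soluble in water and dilute buffers. Dilute solutions are light-sensitive and adsorb to glass or quartz.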

EKVX = test: Antitumor activity against human EKVX cells after 48 hrs; type: functional; how it was run: as §1
HCT-15 = test: Antitumor activity against human HCT15 cells after 48 hrs; type: functional; settings: HCT-15, 48 h; how it was run: as §1
SW-620 = test: Antitumor activity against human SW620 cells after 48 hrs; type: functional; settings: SW-620, 48 h; how it was run: as §2
T47D = test: Antitumor activity against human T47D cells after 48 hrs; type: functional; how it was run: as §2
NCI-H23 = test: Antitumor activity against human NCI-H23 cells after 48 hrs; type: functional; settings: NCI-H23, 48 h; how it was run: as §1
SN12C = test: Antitumor activity against human SN12C cells after 48 hrs; type: functional; how it was run: as §1
SK-MEL-28 = test: Antitumor activity against human SK-MEL-28 cells after 48 hrs; type: functional; settings: SK-MEL-28, 48 h; how it was run: as §1
SNB-75 = test: Antitumor activity against human SNB75 cells after 48 hrs; type: functional; settings: SNB-75, 48 h; how it was run: as §2
HT-29 = test: Antitumor activity against human HT29 cells after 48 hrs; type: functional; settings: HT-29, 48 h; how it was run: as §1
HCT-116 [2] = test: Antitumor activity against human HCT116 cells expressing wild type p53; type: functional; settings: read-out: LC50 (the source's name)
How it was run: (§3)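 Compounds tested as tri(methanesulfonate) salts, soluble in water and dilute buffers. Human tumour cells carrying wild-type or mutated p53 were exposed for 5 days, and viability was read by MTT assay. GI50, TGI and LC50 were calculated from the MTT data. Values are means ± SD of at least three independent experiments, with coefficients of variation of 10–20%.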

PC-3 [3] = test: Antitumor activity against PC3 cells expressing mutated p53; type: functional, cell-based; settings: Homo sapiens; how it was run: as §3
UO-31 = test: Antitumor activity against human UO31 cells after 48 hrs; type: functional; settings: UO-31, 48 h; how it was run: as §2
[4] = Plasma clearance in CD2F1 mouse at 20 mg/kg, iv; type: ADME, organism-based; set-up: dose 20 mg/kg, route intravenous
How it was run: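 Pilot pharmacokinetics in CD2F1 mice after i.v. injection. Total plasma clearance derived from plasma concentration data.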

CCRF-CEM = test: Antitumor activity against human CCRF-CEM cells after 48 hrs; type: functional; how it was run: as §1
MDA-MB-435 = test: Antitumor activity against human MDA-MB-435 cells after 48 hrs; type: functional; settings: MDA-MB-435, 48 h; how it was run: as §1
SF-268 = test: Antitumor activity against human SF268 cells after 48 hrs; type: functional; settings: SF-268, 48 h; how it was run: as §1
K562 = test: Antitumor activity against human K562 cells after 48 hrs; type: functional; how it was run: as §1
SNB-19 = test: Antitumor activity against human SNB19 cells after 48 hrs; type: functional; settings: SNB-19, 48 h; how it was run: as §1
[5] = Antitumor activity against human 10.05 cells expressing mutated p53; type: functional, cell-based; how it was run: as §3
HCT-116 [6] = test: Cell cycle arrest in HCT116 cells assessed as accumulation at G1 phase at 50 nM after 72 hrs; type: functional, Homo sapiens
How it was run: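 HCT116 cells exposed to 50 nM drug for 72 h, then cell-cycle distribution analysed. Sub-G1, G1, S and G2/M fractions reported as percent of cells, with untreated control cells for comparison.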

RPMI-8226 = test: Antitumor activity against human RPMI-8226 cells after 48 hrs; type: functional; settings: RPMI-8226, 48 h; how it was run: as §1
OVCAR-3 = test: Antitumor activity against human OVCAR-3 cells after 48 hrs; type: functional; settings: OVCAR-3, 48 h; how it was run: as §1
HCT-116 [7] = test: Growth inhibition of human HCT116 cells after 5 days by MTT assay; type: functional; settings: HCT-116, 120 h
How it was run: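 MTT assay after 5 day continuous exposure. GI50, TGI and LC50 calculated from the MTT data. Means ± SD of at least three independent experiments; coefficients of variation 10-20%. Compounds used as tri(methanesulfonate) salts.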

Hs-578T = test: Antitumor activity against human HS578T cells after 48 hrs; type: functional; how it was run: as §1
Malme-3M = test: Antitumor activity against human MALME-3M cells after 48 hrs; type: functional; how it was run: as §1
NCI = test: Antitumor activity against human NCI/ADR-RES cells after 48 hrs; type: functional; how it was run: as §1
DU-145 = test: Antitumor activity against human DU145 cells after 48 hrs; type: functional; settings: DU-145, 48 h; how it was run: as §1
COLO 205 = test: Antitumor activity against human Colo205 cells expressing mutated p53; type: functional, cell-based; how it was run: as §3
[8] = read-out: Log LC50 (the source's name) (converted)

In the case of `COc1ccc2c(c1)c(=O)c1c(NCCCN3CCN(CCCN4C(=O)c5cccc6cc([N+](=O)[O-])cc(c56)C4=O)CC3)ccc3ncn2c31.CS(=O)(=O)O`, the GI50 (NCI-H226) was 0.00132 µM, the CC50 (NCI-H226; [8]) was > 1 µM and the TGI (NCI-H226; read-out: Log TGI (converted)) was 0.0324 µM. For the same compound, the GI50 (PC-3 [1]) was 0.00309 µM, the CC50 (PC-3 [1]; [8]) was > 1 µM and the TGI (PC-3 [1]; read-out: Log TGI (converted)) was 0.339 µM. For the same compound, the GI50 (NCI-H522) was 0.00417 µM, the CC50 (NCI-H522; [8]) was > 1 µM and the TGI (NCI-H522; read-out: Log TGI (converted)) was 0.151 µM. For the same compound, the GI50 (786-0) was 0.00525 µM, the CC50 (786-0; [8]) was > 1 µM and the TGI (786-0; read-out: Log TGI (converted)) was > 1 µM. For the same compound, the GI50 (SR) was < 0.0001 µM, the CC50 (SR; [8]) was 0.017 µM and the TGI (SR; read-out: Log TGI (converted)) was < 0.0001 µM. For the same compound, the GI50 (EKVX) was 0.00331 µM, the CC50 (EKVX; [8]) was > 1 µM and the TGI (EKVX; read-out: Log TGI (converted)) was 0.0589 µM. The GI50 (HCT-15) was 0.00309 µM, the CC50 (HCT-15; [8]) was > 1 µM and the TGI (HCT-15; read-out: Log TGI (converted)) was > 1 µM. For the same compound, the GI50 (SW-620) was 0.000676 µM, the CC50 (SW-620; [8]) was > 1 µM and the TGI (SW-620; read-out: Log TGI (converted)) was > 1 µM. For the same compound, the GI50 (T47D) was 0.00871 µM, the CC50 (T47D; [8]) was > 1 µM and the TGI (T47D; read-out: Log TGI (converted)) was > 1 µM. The GI50 (NCI-H23) was 0.0204 µM, the CC50 (NCI-H23; [8]) was > 1 µM and the TGI (NCI-H23; read-out: Log TGI (converted)) was > 1 µM. The GI50 (SN12C) was 0.00251 µM, the CC50 (SN12C; [8]) was > 1 µM and the TGI (SN12C; read-out: Log TGI (converted)) was > 1 µM. For the same compound, the GI50 (SK-MEL-28) was 0.00549 µM, the CC50 (SK-MEL-28; [8]) was > 1 µM and the TGI (SK-MEL-28; read-out: Log TGI (converted)) was 0.933 µM. For the same compound, the GI50 (SNB-75) was 0.00676 µM, the CC50 (SNB-75; [8]) was > 1 µM and the TGI (SNB-75; read-out: Log TGI (converted)) was 0.214 µM. For the same compound, the GI50 (HT-29) was 0.00275 µM, the CC50 (HT-29; [8]) was > 1 µM and the TGI (HT-29; read-out: Log TGI (converted)) was 0.295 µM. The CC50 (HCT-116 [2]) was 0.03 µM, the pIC50 (PC-3 [3]) was 7.35 and the GI50 (UO-31) was 0.00269 µM. The CC50 (UO-31; [8]) was > 1 µM, the TGI (UO-31; read-out: Log TGI (converted)) was 0.0178 µM and the clearance [4] was 14.3 L/h/kg. The GI50 (CCRF-CEM) was 0.00407 µM, the CC50 (CCRF-CEM; [8]) was > 1 µM and the TGI (CCRF-CEM; read-out: Log TGI (converted)) was 0.0977 µM. For the same compound, the GI50 (MDA-MB-435) was 0.00741 µM, the CC50 (MDA-MB-435; [8]) was > 1 µM and the TGI (MDA-MB-435; read-out: Log TGI (converted)) was > 1 µM. The GI50 (SF-268) was 0.0102 µM, the CC50 (SF-268; [8]) was > 1 µM and the TGI (SF-268; read-out: Log TGI (converted)) was > 1 µM. For the same compound, the GI50 (K562; Homo sapiens, K562, 48 h) was 0.00174 µM, the TGI (K562; read-out: Log TGI (converted)) was 0.186 µM and > 1 µM and the GI50 (SNB-19) was 0.00851 µM. The CC50 (SNB-19; [8]) was > 1 µM, the TGI (SNB-19; read-out: Log TGI (converted)) was > 1 µM and the pIC50 [5] was 7.05. For the same compound, the Activity (HCT-116 [6]) was 22.6%, the GI50 (RPMI-8226) was 0.00407 µM and the CC50 (RPMI-8226; [8]) was > 1 µM. For the same compound, the TGI (RPMI-8226; read-out: Log TGI (converted)) was > 1 µM, the GI50 (OVCAR-3) was 0.0501 µM and the CC50 (OVCAR-3; [8]) was > 1 µM. The TGI (OVCAR-3; read-out: Log TGI (converted)) was > 1 µM, the GI50 (HCT-116 [7]) was 0.001 µM and the LC50 (HCT-116 [7]) was 0.03 µM. The GI50 (Hs-578T) was 0.0148 µM, the CC50 (Hs-578T; [8]) was > 1 µM and the TGI (Hs-578T; read-out: Log TGI (converted)) was > 1 µM. The GI50 (Malme-3M) was 0.00603 µM, the CC50 (Malme-3M; [8]) was > 1 µM and the TGI (Malme-3M; read-out: Log TGI (converted)) was 0.0955 µM. For the same compound, the GI50 (NCI) was 0.024 µM, the CC50 (NCI; [8]) was > 1 µM and the TGI (NCI; read-out: Log TGI (converted)) was > 1 µM. For the same compound, the GI50 (DU-145) was 0.00371 µM, the CC50 (DU-145; [8]) was > 1 µM and the TGI (DU-145; read-out: Log TGI (converted)) was > 1 µM. For the same compound, the pIC50 (COLO 205) was 7.10.
